In ChEMBL document CHEMBL1152483, “To determine the cytotoxicity of chlorambucil and one of its nitro-derivatives, conjugated to prasterone and pregnenolone, towards eight human cancer cell-lines” (Eur J Med Chem, 2009):
Activity calls are given as the source filed them. No cut-off for these calls is given here.

Columns and labels:
[1] = Cytotoxicity against human OVCA3 cells after 5 days by MTT assay; format: functional, cell-based; conditions: OVCA3, 120 h
Method in brief: (§1)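 Cells are grown in RPMI with 2 mM L-glutamine and 10% FBS and seeded at 400–1000 per well. They get doubling dilutions of drug, each dose in triplicate, for five days at 37 °C, 5% CO2, humidified. MTT at 3 mg/ml is added for 3 h, and formazan is dissolved in DMSO and read at 540 nm minus 620 nm. % growth inhibition is taken against control wells and IC50 calculated.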

[2] = tested on: MDA-MB-468; assay: Cytotoxicity against human MDA-MB-468 cells […] after 5 days by MTT assay; format: functional, cell-based; conditions: MDA-MB-468, 120 h; method in brief: as §1
[3] = Metabolic stability in human plasma assessed as rate of hydrolysis after 24 hrs; format: ADME, cell-free; conditions: read-out: Activity
Method in brief: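 Ester stock is made in absolute ethanol and added to freshly prepared human plasma with PBS, then incubated at 37 °C. Samples are mixed with an equal volume of mobile phase, spun 20 min at 11,600 g, and the supernatant is diluted in mobile phase for RP-HPLC.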

[4] = tested on: Daoy; assay: Cytotoxicity against human DaOY cells after 5 days by MTT assay; format: functional, cell-based; conditions: 120 h; method in brief: as §1
[5] = tested on: MCF7; assay: Cytotoxicity against human MCF7 cells expressing estrogen and progesterone receptor after 5 days by MTT assay; format: functional, cell-based; conditions: MCF7, 120 h; method in brief: as §1
[6] = tested on: MDA-MB-468; assay: Cytotoxicity against human MDA-MB-468 cells transfected with NAD(P)H: quinone oxidoreductase NQO1 after 5 days by MTT assay; format: functional, cell-based; conditions: MDA-MB-468, 120 h; method in brief: as §1
[7] = Partition coefficient, log P after 1 hr by UV spectroscopy; format: physicochemical; conditions: octanol/water
Method in brief: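 Compound is shaken in n-octanol/water for 1 h at 20 °C, then spun 10 min at 3600 g and the phases separated. Original and shaken solutions are diluted to 0.8 mg% and compared by UV spectroscopy at 200–400 nm. Log P is calculated by the Leo method.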

[8] = tested on: NCI-H460; assay: Cytotoxicity against human H460 cells after 5 days by MTT assay; format: functional, cell-based; conditions: NCI-H460, 120 h; method in brief: as §1
[9] = Alkylating activity in 0.2 M acetate buffer of pH 5.6 at 0.1 to 1 mM after 4 hrs by spectrophotometry relative to chlorambucil; format: physicochemical; conditions: pH 5.6, 4 h, 1000 µM
Method in brief: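 Each compound at 0.1–1.0 mM in 50% (v/v) acetone/ethanol is added to 0.2 M acetate buffer pH 5.6 with 5% (w/v) p-nitrobenzyl pyridine in acetone and incubated 4 h at 37 °C. Colour is then developed with 25% (v/v) 3-amino-1-propanol in tert-butanol and absorbance read at 560 nm.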

[10] = tested on: WiDr; assay: Cytotoxicity against human WiDr cells after 5 days by MTT assay; format: functional, cell-based; conditions: 120 h; method in brief: as §1
[11] = tested on: MDA-MB-468; assay: Ratio of IC50 for […] human MDA-MB-468 cells transfected with NAD(P)H: quinone oxidoreductase NQO1 to IC50 for human MDA-MB-468 cells […]; format: functional
[12] = Chemical stability assessed as rate of hydrolysis after 2 hrs by HPLC analysis in presence of pig liver esterase; format: physicochemical; conditions: read-out: Activity
Method in brief: (§2)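 Porcine liver esterase is preincubated about 15 min at 37 °C in phosphate buffer pH 7.4, then ester is added. Aliquots are taken at set times, quenched with an equal volume of acetonitrile, vortexed and spun 10 min at 11,600 g. Samples are run on RP-HPLC (C18, 2% acetic acid/acetonitrile pH 5.2, 1.2 ml/min, 254 nm). The zero reaction is ester in buffer alone for 15 min.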

[13] = Chemical stability assessed as rate of hydrolysis after 24 hrs by HPLC analysis in presence of pig liver esterase; format: physicochemical; conditions: read-out: Activity; method in brief: as §2
[14] = tested on: A-375; assay: Cytotoxicity against human A375 cells after 5 days by MTT assay; format: functional, cell-based; conditions: A-375, 120 h; method in brief: as §1
[15] = Chemical stability in phosphate buffer saline at pH 7.4 assessed as compound degradation by HPLC analysis; format: physicochemical; conditions: read-out: Activity
Method in brief: (§3)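 Esters are stored in phosphate buffered saline at 37 °C. Stability is followed over forty-five days by RP-HPLC (C18, acetic acid/acetonitrile pH 5.2, 1.2 ml/min, UV 254 nm), supported by infrared spectroscopy.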

[16] = Metabolic stability in rat liver assessed as half life; format: ADME, tissue-based
[17] = Metabolic stability in rat blood assessed as half life; format: ADME, tissue-based
[18] = Chemical stability in phosphate buffer saline assessed as half life by HPLC analysis; format: physicochemical; method in brief: as §3
[19] = tested on: NCI-H460; assay: Cytotoxicity against human H460 cells at < 100 uM after 5 days by MTT assay; format: functional, cell-based; method in brief: as §1
[20] = tested on: Daoy; assay: Cytotoxicity against human DaOY cells at < 100 uM after 5 days by MTT assay; format: functional, cell-based; method in brief: as §1
[21] = tested on: OVCA3; assay: Cytotoxicity against human OVCA3 cells at < 100 uM after 5 days by MTT assay; format: functional, cell-based; method in brief: as §1
[22] = tested on: MDA-MB-468; assay: Cytotoxicity against human MDA-MB-468 cells transfected with NAD(P)H: quinone oxidoreductase NQO1 at < 100 uM after 5 days by MTT assay; format: functional, cell-based; method in brief: as §1
[23] = tested on: MDA-MB-468; assay: Cytotoxicity against human MDA-MB-468 cells […] at < 100 uM after 5 days by MTT assay; format: functional, cell-based; method in brief: as §1
[24] = tested on: A-375; assay: Cytotoxicity against human A375 cells at < 100 uM after 5 days by MTT assay; format: functional, cell-based; method in brief: as §1
[25] = tested on: WiDr; assay: Cytotoxicity against human WiDr cells at < 100 uM after 5 days by MTT assay; format: functional, cell-based; method in brief: as §1
[26] = tested on: MCF7; assay: Cytotoxicity against human MCF7 cells expressing estrogen and progesterone receptor at < 100 uM after 5 days by MTT assay; format: functional, cell-based; method in brief: as §1

| SMILES | IC50 [1] | IC50 [2] | metabolised at 24 h [3] | IC50 [4] | IC50 [5] | IC50 [6] | logP at 1 h [7] | IC50 [8] | Activity [9] | IC50 [10] | Ratio IC50 [11] | metabolised at 2 h [12] | metabolised at 24 h [13] | IC50 [14] | other results |
| --- | --- | --- | --- | --- | --- | --- | --- | --- | --- | --- | --- | --- | --- | --- | --- |
| CC(=O)[C@H]1CC[C@H]2[C@@H]3CC=C4C[C@@H](OC(=O)CCCc5ccc(N(CCCl)CCCl)cc5)CC[C@]4(C)[C@H]3CC[C@]12C | 88.8 µM | 10.3 µM | 37% | 41.9 µM | 90 µM | 20.5 µM | > 8 | 36.2 µM | 18% | 86.3 µM | 2 | 24% | 83% | 74.2 µM | – |
| C[C@]12CC[C@H](OC(=O)CCCc3ccc(N(CCCl)CCCl)c([N+](=O)[O-])c3)CC1=CC[C@@H]1[C@@H]2CC[C@]2(C)C(=O)CC[C@@H]12 | > 100 µM | 7.25 µM | 51% | > 100 µM | > 100 µM | 10.6 µM | > 8 | > 100 µM | 8% | > 100 µM | 1.5 | 24% | 83% | > 100 µM | degraded [15]: 46% |
| CC(C)(C)OC(=O)CCCc1ccc(N(CCCl)CCCl)cc1 [CHLORAMBUCIL TERTIARY BUTYL ESTER] | – | – | – | – | – | – | – | – | – | – | – | – | – | – | half-life [16]: 2 h; half-life [17]: 7 h |
| CC(=O)[C@H]1CC[C@H]2[C@@H]3CC=C4C[C@@H](OC(=O)CCCc5ccc(N(CCCl)CCCl)c([N+](=O)[O-])c5)CC[C@]4(C)[C@H]3CC[C@]12C | > 100 µM | 19.3 µM | 37% | > 100 µM | 68.3 µM | 32.6 µM | > 8 | > 100 µM | 4% | > 100 µM | 2 | 24% | 83% | > 100 µM | degraded [15]: 48% |
| O=C(O)CCCc1ccc(N(CCCl)CCCl)cc1 [CHLORAMBUCIL] | 8.92 µM | 0.65 µM | – | 1.36 µM | 4.5 µM | 0.79 µM | 3.8 | 2.19 µM | > 100% | 7.13 µM | – | – | – | 2.58 µM | half-life [18]: 1 h |
| CC(=O)[C@H]1CC[C@H]2[C@@H]3CC=C4C[C@@H](O)CC[C@]4(C)[C@H]3CC[C@]12C | – | – | – | – | – | – | – | – | – | – | – | – | – | – | Activity [19]: inactive; Activity [20]: inactive; Activity [21]: inactive; Activity [22]: inactive; Activity [23]: inactive; Activity [24]: inactive; Activity [25]: inactive; Activity [26]: inactive |
| C[C@]12CC[C@H](O)CC1=CC[C@@H]1[C@@H]2CC[C@]2(C)C(=O)CC[C@@H]12 | – | – | – | – | – | – | – | – | – | – | – | – | – | – | Activity [19]: inactive; Activity [20]: inactive; Activity [21]: inactive; Activity [22]: inactive; Activity [23]: inactive; Activity [24]: inactive; Activity [25]: inactive; Activity [26]: inactive |
| C[C@]12CC[C@H](OC(=O)CCCc3ccc(N(CCCl)CCCl)cc3)CC1=CC[C@@H]1[C@@H]2CC[C@]2(C)C(=O)CC[C@@H]12 | 82.5 µM | 5.48 µM | 51% | 19.6 µM | 72.5 µM | 11.8 µM | > 8 | 11.8 µM | 70% | > 100 µM | 1.5 | 24% | 83% | 61.4 µM | – |
| O=C(O)CCCc1ccc(N(CCCl)CCCl)c([N+](=O)[O-])c1 | 15.6 µM | 1.16 µM | – | 5.3 µM | 23 µM | 3.75 µM | 3.7 | 9.53 µM | 38% | 13 µM | – | – | – | 9.46 µM | – |
